Source: PubChem (several laboratories)
Most compounds without a hit are left out; they make up all but 6% or so of the library.
Ecoli WT expand: growth inhibitors of E. coli BW25113 wild type | OD600 absorbance | growth inhibition, % at 100 µM | 0.15% of 98,000 active;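 active = growth inhibition above about 50% at one test dose, limit read from the data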;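 also: growth measured after 20 h incubation at 37 °C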
PostGolgi ctrl: inhibits growth of the yeast control strain | efflux-deficient yeast background strain, growth absorbance A615, 16 h | 5% of 98,000 active | AID 738 | inhibition, % at 10 µM
PostGolgi yeast: growth inhibition of a yeast mutant, post-Golgi transport screen. post-Golgi transport phenotypic cell assay. inhibition, % at 10 µM. 0.9% of 98,000 active;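 also: yeast cells grown in 1536-well plates; yeast grown about 18 h at 30C before absorbance read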
EphB4 antag: antagonists of human EphB4-ephrin-B2 interaction | P54760 | EphB4 LBD / TNYL-RAW-Alexa532 peptide, fluorescence polarization | inhibition, % at 7 µM | 0.15% of 97,000 active | AID 720;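 active = inhibition above the screen-wide mean inhibition plus 3 SD, cut at about 15% in these data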;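 also: 0% = DMSO wells and 100% = excess unlabeled TNYL-RAW peptide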
Target sequence (P54760 whole entry, looked up, the tested form may be a part): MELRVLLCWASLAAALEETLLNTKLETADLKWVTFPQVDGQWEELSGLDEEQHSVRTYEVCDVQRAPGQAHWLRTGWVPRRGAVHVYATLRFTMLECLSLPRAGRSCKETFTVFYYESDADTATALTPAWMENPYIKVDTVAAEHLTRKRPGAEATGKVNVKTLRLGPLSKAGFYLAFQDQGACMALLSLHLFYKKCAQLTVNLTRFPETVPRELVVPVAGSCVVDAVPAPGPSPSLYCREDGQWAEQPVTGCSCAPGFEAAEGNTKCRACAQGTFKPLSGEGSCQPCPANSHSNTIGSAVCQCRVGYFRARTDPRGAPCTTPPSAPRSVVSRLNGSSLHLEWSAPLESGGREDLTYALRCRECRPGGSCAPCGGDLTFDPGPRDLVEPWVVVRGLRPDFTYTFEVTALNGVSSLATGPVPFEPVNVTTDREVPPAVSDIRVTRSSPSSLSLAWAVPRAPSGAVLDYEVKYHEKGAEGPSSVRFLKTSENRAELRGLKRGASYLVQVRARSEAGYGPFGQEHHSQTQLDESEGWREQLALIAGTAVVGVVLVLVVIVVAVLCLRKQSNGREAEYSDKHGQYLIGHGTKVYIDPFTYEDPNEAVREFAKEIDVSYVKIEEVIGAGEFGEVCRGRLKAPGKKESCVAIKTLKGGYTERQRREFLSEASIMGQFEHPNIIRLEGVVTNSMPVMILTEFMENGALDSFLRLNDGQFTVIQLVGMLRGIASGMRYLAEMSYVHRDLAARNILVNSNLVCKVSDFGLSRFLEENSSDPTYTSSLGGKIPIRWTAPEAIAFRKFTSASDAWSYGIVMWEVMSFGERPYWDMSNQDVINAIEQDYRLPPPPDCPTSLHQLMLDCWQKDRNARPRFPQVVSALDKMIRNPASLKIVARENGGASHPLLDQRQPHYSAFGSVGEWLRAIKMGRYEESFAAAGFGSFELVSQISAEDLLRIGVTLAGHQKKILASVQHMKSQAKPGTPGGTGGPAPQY
Ecoli tolC: growth inhibitors of E. coli BW25113 tolC mutant; 2.2% of 65,000 active; growth inhibition, % at 10 µM (by protocol); OD615; AID 573;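 active = growth inhibition at or above a cutoff equal to the mean over every tested compound plus 3 SD, cut at about 60% in these data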;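 also: growth measured after 20 h incubation at 37 °C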
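Test system: tolC-deleted E. coli BW25113; medium: LB with kanamycin 50 µg/mL; compound: single-point testing at 10 µM; incubation: 20 h compound exposure of bacteria at 37 °C; signal: OD at 615 nm; evaluation: growth inhibition in percent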
* marks the source's active call; other numbers are inactive results; nt = not tested or not shown. Rule as the data show it, unless noted: active = inhibition above about 30%; inactive = the rest.

SMILES	Ecoli WT expand	PostGolgi ctrl	PostGolgi yeast	EphB4 antag	Ecoli tolC
Cc1ccc(C2CN(C)C3(C(=O)Nc4ccccc43)C23COc2ccccc2C3=O)cc1 (centres undefined)	-2	80*	-5	2	nt
Cc1ccc2nc(-c3ccc(NS(C)(=O)=O)cc3)cc(-c3ccccc3)c2c1	-15	58*	12	2	nt
Cc1ccc(OCCN2CCN(C(=O)CCC(=O)Nc3nnc(C)s3)CC2)cc1	-5	5	1	9	-5
O=S(=O)(c1cccs1)N1CCC(Cc2ccccc2)CC1	-15	35*	-5	2	30
COc1cccc(C(=O)NC(Cc2ccccc2)c2ccc3c(c2)OCCCO3)c1 (centres undefined)	2	0	11	-8	nt
O=C1CSC(c2ccccc2)N1c1nnc(C23CC4CC(CC(C4)C2)C3)s1 (centres undefined)	1	0	27	-1	nt
CC(NC(=O)Nc1nnc(C(F)(F)F)s1)(C(F)(F)F)C(F)(F)F	71*	16	4	-3	3
Clc1ccc(OCCN2CCCCC2)c(Cl)c1	13	8	18	0	nt
O=C(Nc1sc2c(c1C(=O)c1ccc(Cl)cc1)CCCC2)c1cccnc1	-10	40*	8	-2	nt
O=c1[nH]c2c(s1)C(c1ccccc1)C1C3CCC(C3)C1S2 (centres undefined)	-10	6	-2	11	16
Cc1c(/C(O)=C2/C(=O)C(=O)N(CCCN3CCOCC3)C2c2ccncc2)cnn1-c1ccccc1 (centres undefined)	nt	nt	nt	nt	6
C=CCc1ccc(OCCOCCOc2ccccc2[N+](=O)[O-])c(OC)c1	2	8	29	-3	nt
Cc1cc(C)n2nc(-c3sccc3-n3c(C)ccc3C)cc2n1	-12	22	3	-9	nt
COc1cc(OC)cc(C(C(=O)NC2CCCCC2)N(C(=O)c2ccno2)c2ccccc2)c1 (centres undefined)	nt	nt	nt	-2	nt
O=S(=O)(c1ccccc1)n1nc(-c2ccccc2)nc1NCc1ccco1	-18	36*	2	0	52
O=c1c2ccccc2c(/C=N/c2ncn[nH]2)c(O)n1Cc1ccccc1	-4	30*	3	-8	34
CC(C)(C)c1cc(C(F)(F)F)nc(SCCCNC(=O)c2ccco2)n1	7	9	-2	3	100*
Cc1ccc2nc3c(cc(C#N)c(=O)n3-c3nccs3)c(=O)n2c1	-6	31*	4	nt	-23
COc1ccc(N(CC(=O)Nc2cccc(N(C)S(C)(=O)=O)c2)S(C)(=O)=O)cc1OC	-2	-3	11	2	-13
O=C1CC2(CON=C2c2ccc(F)cc2)C(=O)N1c1ccc(F)cc1 (centres undefined)	4	33*	5	7	-22
CN(C)S(=O)(=O)N(CC(=O)N(Cc1ccccc1)Cc1ccccc1)c1ccccc1	-4	34*	-6	-4	nt
COc1ccc(S(=O)(=O)C(C#N)c2nc3ccccc3nc2N2CCC(C)CC2)cc1 (centres undefined)	nt	nt	nt	nt	20
COCCCNS(=O)(=O)c1ccc2c3c(cccc13)C(=O)S2	1	15	6	3	-3
c1csc(CCNc2ncnc3sc4c(c23)CCC4)c1	-8	82*	-1	nt	60
Cc1cc(NC(=O)CSC2=Nc3ccccc3C3=NC(Cc4ccccc4)C(=O)N23)n[nH]1 (centres undefined)	2	8	-8	1	-1
SMILES	Ecoli WT expand	PostGolgi ctrl	PostGolgi yeast	EphB4 antag	Ecoli tolC
FC(F)(F)c1cc(-c2ccccc2)nc(NC2CCCC2)n1	8	2	6	4	nt
Cc1c(-c2ccccc2)nc(N)c(C#N)c1-c1ccco1	-15	4	-4	4	-17
COC(=O)C1CSC(C(=O)OC)N1C(=O)Nc1c(C)cccc1C (centres undefined)	3	38*	-5	2	nt
CCn1cc(C(=O)O)c(=O)c2cc(OC)ccc21	32	7	8	2	97*
Cc1cc(Nc2cccc(F)c2)nc(-c2ccccc2O)n1	-6	15	6	11	-15
COc1ccc(C(=O)Nn2cnc3scc(-c4cccs4)c3c2=O)c(O)c1	-5	24	2	7	75*
CCC(=O)Nc1nc(-c2ccccc2)ns1	nt	nt	nt	-3	nt
COc1cc(C)ccc1OCCOCCOc1ccccc1Br	7	42*	-1	-1	nt
CCn1c(SCC#N)nc2c(c1=O)C1(CCCC1)Cc1ccccc1-2	0	52*	0	-12	53
